Data reported in ChEMBL document CHEMBL1122043, “A new class of nitrosoureas. 4. Synthesis and antitumor activity of disaccharide derivatives of 3,3-disubstituted 1-(2-chloroethyl)-1-nitrosoureas” (J Med Chem, 1982).

Key:
[1] = […] required for antitumor activity against Ehrlich ascites carcinoma cells in […] mice.; assay type: functional, Mus musculus
[2] = Therapeutic index value for anti-Ehrlich activity.; settings: mouse; for selectivity ratio: read-out: TI
Outline: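 Ehrlich ascites cells (10^6) were inoculated ip into 5 female ICR mice. Ip dosing began 24 h later and was given once daily for 5 days. Therapeutic ratio = MTD/MED. MED is the minimum dose giving 100% inhibition of tumor growth. MTD is the maximum dose giving 100% inhibition without mouse deaths.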

[3] = Therapeutic index value for anti-L1210 activity.; settings: mouse; for selectivity ratio: read-out: TI
Outline: (§1)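 Mice were male BDF1 inoculated ip with 10^5 L1210 cells. Ip treatment began 24 h later. Therapeutic ratio = OD/ILS30. ILS30 is the daily dose giving a 30% increase in life-span over control. OD is the daily dose giving the maximum increase in life-span.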

[4] = tested on: L1210; assay: Antitumor activity against Leukemia L1210 cells in male BDF1 mice at the dose of 100 mg/kg/day x5 (i.p.) expressed as maximal increase in life-span; assay type: functional, Mus musculus; settings: route intraperitoneal
Outline: (§2)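 L1210 leukemia cells (10^5) given ip to male BDF1 mice. Ip dosing started 24 h after inoculation and was given once daily for 5 days. Life-span increase was calculated as ILS (%) = (T/C-1) × 100. Optimal dose was the daily dose giving the maximum increase in life-span.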

[5] = Maximum tolerated dose required antitumor activity against Ehrlich ascites carcinoma cells in female ICR mice.
[6] = tested on: L1210; assay: Antitumor activity against Leukemia L1210 cells in BDF1 mice at the dose of 50 mg/kg/day x 1 (i.p.), ILS30; settings: route intraperitoneal
[7] = Minimum effective dose required for antitumor activity against Ehrlich ascites carcinoma cells in female ICR mice.
[8] = tested on: L1210; assay: Antitumor activity against Leukemia L1210 cells in male BDF1 mice at the dose of 25 mg/kg/day x5 (i.p.) expressed as maximal increase in life-span; assay type: functional, Mus musculus; settings: route intraperitoneal
Outline: (§3)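 Male BDF1 mice were inoculated ip with 10^5 L1210 leukemia cells. Drug was given ip once daily for 5 days, starting 24 h after inoculation. ILS (%) = (T/C-1) × 100. The recorded value is the ILS at the optimal dose, meaning the daily dose giving the maximum increase in life-span.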

[9] = tested on: L1210; assay: Antitumor activity against Leukemia L1210 cells in male BDF1 mice at the dose of 200 mg/kg/day x5 (i.p.) expressed as maximal increase in life-span; assay type: functional, Mus musculus; settings: route intraperitoneal; outline: as §2
[10] = tested on: L1210; assay: Antitumor activity against Leukemia L1210 cells in BDF1 mice at the dose of 6.25 mg/kg/day x5 (i.p.) expressed as maximal increase in life-span; assay type: functional, Mus musculus; settings: route intraperitoneal; outline: as §2
[11] = tested on: L1210; assay: Antitumor activity against Leukemia L1210 cells in BDF1 mice at the dose of 6.25 mg/kg/day x 5 (ip), maximum increase in life-span; assay type: functional, Mus musculus; outline: as §3
[12] = tested on: L1210; assay: Antitumor activity against Leukemia L1210 cells in BDF1 mice at the dose of 25 mg/kg/day x1 (i.p.) expressed as maximal increase in life-span; settings: route intraperitoneal
[13] = tested on: L1210; assay: Antitumor activity against Leukemia L1210 cells in male BDF1 mice at the dose of 6.25 mg/kg/day x5 (i.p.) expressed as maximal increase in life-span; assay type: functional, Mus musculus; settings: route intraperitoneal; outline: as §2
[14] = tested on: L1210; assay: Antitumor activity against Leukemia L1210 cells in male BDF1 mice at the dose of 200 mg/kg/day x5 (ip) expressed as maximal increase in life-span; assay type: functional, Mus musculus; outline: as §2
[15] = tested on: L1210; assay: Antitumor activity against Leukemia L1210 cells in BDF1 mice at the dose of 400 mg/kg/day x 5 (ip), maximum increase in life-span; assay type: functional, Mus musculus; outline: as §3
[16] = tested on: L1210; assay: Antitumor activity against Leukemia L1210 cells in BDF1 mice at the dose of 50 mg/kg/day x5 (i.p.) expressed as maximal increase in life-span; assay type: functional, Mus musculus; settings: route intraperitoneal; outline: as §2
[17] = tested on: L1210; assay: Antitumor activity against Leukemia L1210 cells in male BDF1 mice at the dose of 230 mg/kg/day x1 (i.p.) expressed as maximal increase in life-span; assay type: functional, Mus musculus; settings: route intraperitoneal
Outline: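 Male BDF1 mice (six or eight) received 10^5 L1210 cells ip. A single ip dose, in (mg/kg)/day × 1, was given 24 h after inoculation. ILS (%) = (T/C-1) × 100. The optimal dose was the dose giving the maximum increase in life-span.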

[18] = tested on: L1210; assay: Antitumor activity against Leukemia L1210 cells in BDF1 mice at the dose of 130 mg/kg/ day *5 (i.p.) expressed as maximal increase in life-span; assay type: functional, Mus musculus; settings: route intraperitoneal; in the assay text read “25 mg/kg/ day” for “130 mg/kg/ day”; outline: as §2
[19] = Therapeutic index value for anti L1210 activity; Inactive; outline: as §1
[20] = tested on: L1210; assay: Antitumor activity against Leukemia L1210 cells in male BDF1 mice at the dose of 400 mg/kg/day x5 (i.p.) expressed as maximal increase in life-span; assay type: functional, Mus musculus; settings: route intraperitoneal; outline: as §2
[21] = tested on: L1210; assay: Antitumor activity against Leukemia L1210 cells in male BDF1 mice at the dose of 50 mg/kg/day x5 (i.p.) expressed as maximal increase in life-span; assay type: functional, Mus musculus; settings: route intraperitoneal; outline: as §2

Structure (SMILES) | MED [1] [mg kg-1 5day-1] | selectivity ratio [2] | selectivity ratio [3] | ILS30 [4] | further results
C=CCN(C(=O)N(CCCl)N=O)C1OC(CO)C(OC2OC(CO)C(O)C(O)C2O)C(O)C1O (stereo unspecified) | 1.56 | 64 | 50 | 2 | 
O=NN(CCCl)C(=O)NC1CCCCC1 [LOMUSTINE] |  | 4 | 5.1 |  | MTD [5]: 50 mg kg-1 5day-1; ILS30 [6]: 9.3 mg/kg; MED [7]: 12.5 mg kg-1 5day-1; ILS30 [8]: 4.9
O=NN(CCCl)C(=O)N(CC1CCCO1)C1OC(CO)C(OC2OC(CO)C(O)C(O)C2O)C(O)C1O (stereo unspecified) | 3.12 | 64 | 33.3 |  | ILS30 [9]: 6
O=NN(CCCl)C(=O)N[C@@H]1O[C@H](CO)[C@@H](O)[C@H](O)[C@H]1O |  | 32 | 7.8 |  | MTD [5]: 12.5 mg kg-1 5day-1; ILS30 [10]: 0.8; ILS max [11]: >198.6%; ILS30 [12]: 1.1; MED [7]: 0.39 mg kg-1 5day-1; ILS30 [13]: 0.8
CCCCCN(C(=O)N(CCCl)N=O)C1OC(CO)C(OC2OC(CO)C(O)C(O)C2O)C(O)C1O (stereo unspecified) | 3.12 | 64 | 28.6 | 3.5 | 
CC(C)CN(C(=O)N(CCCl)N=O)C1OC(CO)C(OC2OC(CO)C(O)C(O)C2O)C(O)C1O (stereo in doubt; 63) | 100 |  |  |  | ILS30 [14]: 160; TI [2]: 2; TI [3]: 1.3
CCCN(C(=O)N(CCCl)N=O)C1OC(CO)C(OC2OC(CO)C(O)C(O)C2O)C(O)C1O (stereo unspecified) |  | 64 | 20.4 | 4.9 | 
CC(=O)OCC1OC(N(CC(C)C)C(=O)N(CCCl)N=O)C(OC(C)=O)C(OC(C)=O)C1COCC1OC(COC(C)=O)C(OC(C)=O)C(OC(C)=O)C1OC(C)=O (stereo unspecified) |  |  |  |  | ILS max [15]: 18%
CC(C)CN(C(=O)N(CCCl)N=O)C1OC(CO)C(O)C(O)C1O (stereo unspecified) |  |  | 50 |  | ILS30 [16]: 1; TI [3]: 34.2; ILS30 [17]: 2.6; ILS30 [18]: 0.73
O=NN(CCCl)C(=O)N(CC1CCCCC1)C1OC(CO)C(OC2OC(CO)C(O)C(O)C2O)C(O)C1O (stereo unspecified) | 3.12 | 32 | 12.5 | 8 | 
CC(C)N(C(=O)N(CCCl)N=O)C1OC(CO)C(OC2OC(CO)C(O)C(O)C2O)C(O)C1O (stereo unspecified) |  | 32 | 18.5 | 5.4 | 
CCCCCCCCCCCCCCCCN(C(=O)N(CCCl)N=O)C1OC(CO)C(OC2OC(CO)C(O)C(O)C2O)C(O)C1O (stereo unspecified) |  | 32 |  |  | TI [19]: Not Active
CCC(C)N(C(=O)N(CCCl)N=O)C1OC(CO)C(OC2OC(CO)C(O)C(O)C2O)C(O)C1O (stereo unspecified) | 1.56 | 128 | 66.7 | 1.5 | 
COCCN(C(=O)N(CCCl)N=O)C1OC(CO)C(OC2OC(CO)C(O)C(O)C2O)C(O)C1O (stereo unspecified) | 3.12 | 64 | 11.8 |  | ILS30 [9]: 17
COCCCN(C(=O)N(CCCl)N=O)C1OC(CO)C(OC2OC(CO)C(O)C(O)C2O)C(O)C1O (stereo unspecified) | 3.12 | 64 | 26.7 |  | ILS30 [9]: 7.5
Cc1ncc(CNC(=O)N(CCCl)N=O)c(N)n1 [NIMUSTINE] |  | 8 | 9.3 |  | MTD [5]: 25 mg kg-1 5day-1; MED [7]: 3.12 mg kg-1 5day-1; ILS30 [8]: 2.9
O=NN(CCCl)C(=O)N(CC1CC1)C1OC(CO)C(OC2OC(CO)C(O)C(O)C2O)C(O)C1O (stereo unspecified) | 1.56 | 64 | 28.6 | 3.5 | 
C=C(C)CN(C(=O)N(CCCl)N=O)C1OC(CO)C(OC2OC(CO)C(O)C(O)C2O)C(O)C1O (stereo unspecified) | 1.56 | 128 | 62.5 |  | ILS30 [9]: 3.2
CCOCCN(C(=O)N(CCCl)N=O)C1OC(CO)C(OC2OC(CO)C(O)C(O)C2O)C(O)C1O (stereo unspecified) | 3.12 | 64 | 37 | 2.7 | 
C=CCCN(C(=O)N(CCCl)N=O)C1OC(CO)C(OC2OC(CO)C(O)C(O)C2O)C(O)C1O (stereo unspecified) | 1.56 | 128 | 64.5 |  | ILS30 [9]: 3.1
CC(C)CN(C(=O)N(CCCl)N=O)C1OC(COC2OC(CO)C(O)C(O)C2O)C(O)C(O)C1O (stereo unspecified) |  | 1 | 1.1 |  | ILS30 [20]: 350
CCCCN(C(=O)N(CCCl)N=O)C1OC(CO)C(OC2OC(CO)C(O)C(O)C2O)C(O)C1O (stereo unspecified) | 6.25 | 32 | 22.2 | 4.5 | 
O=NN(CCCl)C(=O)N(Cc1ccc(Cl)cc1)C1OC(CO)C(OC2OC(CO)C(O)C(O)C2O)C(O)C1O (stereo unspecified) | 1.56 | 128 | 10 |  | ILS30 [9]: 20
CN(C(=O)N(CCCl)N=O)C1OC(CO)C(OC2OC(CO)C(O)C(O)C2O)C(O)C1O (stereo unspecified) |  | 32 | 11.4 | 8.8 | 
CC(C)CN(C(=O)N(CCCl)N=O)C1OC(CO)C(OC2OC(CO)C(O)C(O)C2O)C(O)C1O (stereo in doubt; 37) |  |  |  | 1.2 | TI [2]: 256; ILS30 [17]: 7.3
CCCCCCN(C(=O)N(CCCl)N=O)C1OC(CO)C(OC2OC(CO)C(O)C(O)C2O)C(O)C1O (stereo unspecified) |  | 32 | 3.6 |  | ILS30 [21]: 14
